This sample holds only a part of the variants without activity.
B1: tRNA (parent)
chain: GUUCCGUUGGCGUAAUGGUAACGCGUCUCCCUCCUAAGGAGAAGACUGCGGGUUCGAGUCCCGUACGGAACG

Variants of: B1
Test: yeast fitness relative to wild type (ratio to wild type); higher = fitter; tRNA-Arg(CCU), competitive growth, 37 C, YPD
Method in brief: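 Amplicons of the tRNA-Arg(CCU) gene were sequenced, 100-nucleotide paired-end, from the start population and from each end population of a pooled yeast competition. The competition, in six parallel replicates, lasted 24 hours in YPD at 37°C. Fitness relative to wild type was calculated from changes in genotype frequencies. Genotypes had to have ≥ 100 starting reads, and estimates < 0.5 were set to 0.5.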

| Variant | yeast fitness |
| --- | --- |
| GUUCCGUUAGCGUAAUGGUAACGCGUCCCCCUCCUAAGGAGAAAACUGCGCGUUCGACUCCCGUACGGAACG | 0.51 |
| GUUCCGUUGACGUAAUGGUAACGCGUAUCCCUCUUAAGGAGAAGACUGCGGGUUCGGGUCCCGUACGGAACG | ≤ 0.5 |
| GUUCCGUUGGCGUAAUGGCAACGCGUCUCCCUCCUAGGGAGAAGACUGUGGGUUCGAGUCCCGUACGGAACG | 0.566 |
| GUUCCGUUGGCGUAAUGGUAGCGCGUCUCCCUCCUAAGGAGAAGACUGCGGGUUCGAGUGCCGUACGGACCG | 0.579 |
| GUUCCGGUGGCGUAAUGGUAACGCGUCUCCCUCCUAGGGAGAAGACUGCGGGUUGGAGUCCCGUACGGAACG | ≤ 0.5 |
| GUUCCAUUGGCGUAAUGGUAACGCGUCUCCCUUCUAAGGAGAAGACUGCAGCUUCGAGUCCCGUCCGGAACG | ≤ 0.5 |
| GUUCCGUUGGUGUAAUGGUAUCGCGUCUCCCUCCUAAGGAGAAGACUGCGGGUUCGAGUCCCGUACGCAACG | 0.69 |
| GUUCCGUUGGCGUAAUGGUAACGCGUCUCCUUUCUAAGGAGAAGACUGCGGGUUCGAGUCCCGUACGGAACG | 0.723 |
| GUUCCGUUGGCGUAAUGGUCACGUGUCUCCCUCCUAAGGAGAAGACUGCGGGUUCGAGUCGCGUACGGAACG | ≤ 0.5 |
| GUUGCGUUCGCGUAAUGGUAACGCGUCUCCCUCAUAAGGCGAAGACUGCGGGUUCGAGUCCCGUACGGAACG | 0.538 |
| GUUCCGUUGGCGUAAUGGUUACGCGUCUCCCUCCUAAGGAGAAGACUGCGGGUUCGUGUCCCGUACGGAACG | 0.762 |
| GUUCCGUUGCCGUCAUGGUAACGCGUCUCCCUCCUAAGGAGAAGACUGCGGGUUCGAGUCCUGUACGGAACG | 0.537 |
| GUUCCGUUGGCGUAAUGGUAACGCGUCUCCCUCCUAAGGAGAAGACUGCGGCUUCGAGUCCCCUACGGCACG | ≤ 0.5 |
| GUUCCGUUGGCGUAAUGGUAACGCGUCUCCCUCCUACGGAGAAGUCUGCGGGUUCGAGUCCCGUACGGAACG | 0.695 |
| GUCCCGUUGGCGUAAUGGUAACGCGUCGCCCUCCUAAGGAGAAGACUGCGGGUUCGCGUCCCGUACGGAACG | ≤ 0.5 |
| GUUCCGUUGGCGUAAUGGUAACGCGUCUCCCUCCUAAGGAGAAGACUGGCGGUUCGAGUCCCGUUCGGAACG | 0.544 |
| GUUCCGUUGGCGUAAUGCUAACGCGUCUCCCUACUCAGGAGAAGACUGCGCGUUCGAGUCCCGUACGGAACG | ≤ 0.5 |
| GUUCCGUUGGCGUAAUGGUACCGCGUCUCUCUCCUAAGGAGAUGACUCCGGGUUCGAGUCCCGUACGGAACG | ≤ 0.5 |
| GUUCCGUUGGCGUAAUGGUAACGCAUCUCCCUCCUAAGGAGAAGACUGCGGGUUCGAGUGCCCUACGGAACG | 0.548 |
| GUUCCGUUGGCGUAAUGGUAACGCGUCUCCCUCCUCAGGAGAAGCCUGCGGGUACGCGUCCCGUACGGAACG | 0.538 |
| GUUCCGUUGGCGUAAUGGUAUCGCGUGUCCCUCCUUAGCAGAAGACUGCGGGUUCGAGUCCCGUACGGAACG | ≤ 0.5 |
| GUUCCGUUGGCGUAAUGGUAAUGCGUCUCCCUCCUAAGGAGAAGACUCCGGGUUCGAGUCCCGUACGGAACG | 0.863 |
| GUUCCGUAGGCGUAAUGGUAACGCGUCUCCCUCCUAAGGAGAAGACUGCGGCUUCGAGUCCCGUACGGAACG | ≤ 0.5 |
| GUUUCGUUGCCGUAAUGGUAGCGCGUCUCACUCCUAACGAGAAGAUUGCGGGUUCGAGUCCCGUACGGACCG | ≤ 0.5 |
| GUUCCGUUGGCGUACUGGUAACGCGUCUCCCUCCUGAGGAGAAGACCGCGGGUUAGAGUCCCGUACGGUACG | 0.538 |

| Variant | yeast fitness |
| --- | --- |
| GUUCCGCUGGCGUAAUGGUAACGCGUCUCCGUCCUAAGGAGAAGACUGCGGGUUCGAGUCCCGUUCGGAACG | 0.664 |
| GUUCCGUUGGCGUAAUGGUAACGCGUCGCCCUCCUAAGGAGAAGGCUGCGCGUUCGAGUCCCGUACGGAGCG | ≤ 0.5 |
| GUUCUGUUGGGGUAAUGGUAACGCGUCUCCCUGCUAAGGAGAAGACUGCGGGUUCGAGUCCCGUACGGAACG | ≤ 0.5 |
| GUUCCGUUGGCGUAAUGGUAACGCGUCUCCCUCCUAAGGAGAAGACUGCGGGUUCGAGUCCCGUUCGGAUCG | 1.11 |
| GUUCCGUUGGCGUAAUGGUAACGCGUAUCCCUCCUAAGGAGAAGACUGCGGGUUCGAAUCCCGUACGGAACG | 0.849 |
| GUCCCGUUGGCGUAAUGGUAUCGCGUCUCCCUCCUAAGGAGAAGACUGCCGGUUCGAGUCCCGUUCGGAACG | ≤ 0.5 |
| GUUCCGUUGGCGUAAUGGUAACGCGUCUCGCUCCUAAGGAGAAGACUGCGGGUUCGAGUCCCGUACGUAACG | 0.64 |
| GUUCCGUUCGCGCAAUGGUAACGCGUCUCCGUCCUAAGGAGAAGACUGCGGGUUCGGGUCCCGUACGGAACG | ≤ 0.5 |
| GUUCCGUUGGCGUAAUGCUAACGCGUCUCCCUCCUAAGGGGGAGACUGCGGGUUCGAGUCCCGUAGGGAACG | ≤ 0.5 |
| GUUCCGUUGGGGUAAAGGUAACGUGUCUCCCUCCUAAGGAGAAGACUGCGGGUUCGAGUCCCGUACGGAACG | ≤ 0.5 |
| GUUCCGUUGGCGUAAUGGUAACGGGUCUCCCUCCUAAGGAGAAGACUGCAGGUUCGGGUCCCGUACGGAACG | ≤ 0.5 |
| GUUCCGUUGGCGUAAUGGUAACGCGUCUCUCUCCUAAGGAAAAGACUGCGGGUUCGAGUCCCGUACGGCACG | ≤ 0.5 |
| GUUCCGUUGGCGUAAUGGUAUCGCGUCUCCGUCCUAAGGAGGAGACUGCGGGAUCGAGUCCCGUACGAAACG | ≤ 0.5 |
| GUUCCGUUGGCGUAAUGGUAACGCGUCUCCCUCCUCAGGAGUGGACUGCGGGUUCGAGUCCCCUACGGAACG | 0.509 |
| GUUUUGUUGGCGUCAUGGUAACGCGUCUCCCUCCUAAGGAGAAGACUGCGGGUUCGAGUCCCGUACGAAACG | ≤ 0.5 |
| GUCCCGUUGGCGUAAUGGUAACGCGUCUCCUUCCUAAGGAGAAGACUGCAGGUUCGACUCCCGUAUGGAACG | ≤ 0.5 |
| GUUCCGUUGGCGCAAUGGUAACGCGUCUCCCUCCUAAGGAGAAGACUGCGGGUUCGUGUCCCGUACGGAACG | 0.753 |
| GUUCCGUUAGCGUAAUGGUAACGCGUCUCCCUCCUAAGGAGAAGACCCCGGGUUCGAGACCCGUAAGGCACG | ≤ 0.5 |
| GUUCCGGUGGCGUAAUGGUAACGCGUAUCCCUCCUAAGGAGAAGACUGCGGGUUCGAGUCCCGUACGGAACG | 0.744 |
| GUUCUGUUGGCGUACUGGUAGCGCGUUUCCCUCCUAAGGAGAAGAUUGCGGGUUCGAGUCCCGUACGGAACG | ≤ 0.5 |
| GUUCCGUUGACGUAAUGGUAACGCGUCUCUCUCCUAAGGAGAAGAAUGCGGGUUCGAGUCCCGUAUGGAACG | ≤ 0.5 |
| GCUCCAUUGGCGUAAUGGUAACGCGUCUCCCUCCUAAGGAGAAGACUGCGGGUUCGAGUCGCGUACGGAACG | ≤ 0.5 |
| GUUCCGUUGGCGUAAUGGUAACGCGUCUCCCUCCUAAGGAGAAGACUGGGGGUUCCAGUCCCGUACGGACCG | ≤ 0.5 |
| GUUCCGUUGGCGUAAUGGGAACGCGUCUUCCUCCUAAGGAGAAGACUGCGGGUUCGAGUCCCGUACGGACCG | ≤ 0.5 |
| GUUCCGUUGCCGUAAUGGUAACGCGUCUCCCUCCUAAGGAGAAGACUGAGGGUUCGAGUCCCGUACGGAACG | ≤ 0.5 |

| Variant | yeast fitness |
| --- | --- |
| GUUCCGUUGGCGUAAUGGUAAUGCGUCUCCCUCCUAAGGAGAAGACUGCGGGUUCGGGUCCCGUACGGAACG | 0.775 |
| GUUCCGUUGGCGUAAUGGUAACCCGUCUCCCUACUAAGGAGAAGACUGCCGGUUCGACUCCCGUACGGAACG | ≤ 0.5 |
| GUUCCGUGGGCAGAAUGGUAAGGGGUCUCCCUCCUGCGGAGAAGACUGCGGGUUCGUGUCCCGUACGCAACG | 0.589 |
| GUUCCGUUGGCGUAAUGGUAACGUGUCUCCGUCCUAAGGAGAAGACUGCGGGUCCGAGUCCGGUACGGAACG | ≤ 0.5 |
| GUUUCAUUGGCGUCAUGGUAACGCGUCUCCCUCCUAAGGAGAAGACUGCGGGUUCGAGUCCCGUUCGGAACG | ≤ 0.5 |
| GUUCAGUUGGCGUGAUGGUAACGAGUCUCCCCCCUAAGGAGAAGACUGCGGGUUCGAGUCCCGUACGGAACG | ≤ 0.5 |
| GUUCCGUUGGCGUAAUGCUAAUGCGUCUCCCUCCUAAGGAGAAGACUGCGGGUUCCAGUCCCGUACGGAACG | 0.542 |
| GUUCCGUUGGCGUAAUGGUAACGCGUCUCCCUCCUUAGGAGAAGACUGCGGGUUCGACUUCCGUACGGAACG | ≤ 0.5 |
| GUUCCGUUGGCGUAAUGGUAACGGGUCUCCCUCCUAAGGAGAAGACUGCGGGUUCGAGUCCCGAACGGACCG | ≤ 0.5 |
| GUUCCGUUGGCGUAAUGGUAACGCGUAUCCCUCCUAAGGAGAUGACUGCGGGUUCGAGUCCCGCACGGAACG | 0.628 |
| GUUCCGUUGGCGUAAUGGGAACGAGUCUCCCUCCUAAGGCGAAGUCUGCGGGUUCGAGUCCCGUACGGAACG | ≤ 0.5 |
| GUUCCGUCGGCGUAAUGGUAACGCGUCUCCCUCCUAAGGAGAAGACUGCGGGUUCGAGUCCCGUACGGCACG | 0.991 |
| GUUCCGUUGGCGUAAUGGUAACGCGUCUCCCUCAUAAGGAGACGACUGCGGGUUCGAGUCCCGUCCGGAACG | ≤ 0.5 |
| GUUCCGUUGGCGUAAUGGUAACGCCUCUCCCCCCUAAGGAGAAGACUGCGGGUUCGAGUCCCGUACGGAACG | 0.948 |
| GUUCCGUUGGCGUAAUGGUAACGGGUCUCCAUCCUAAGGAGAAGACUGCGGGUUCGAGUCCCGUACGGAACG | 0.526 |
| GUUCCGUUGGCGUAAUGGUAACGCGUCUCUCUCCUAAGGAGAAGACUGCGGGAUCGAGUCCCGUACGGAACG | 0.672 |
| GUUCCGUUGGCGUCAUGGUAACGCCUCUCCCUCCUAAGGAGAAGACUGCGGAUUCGAGUCCCGUAUGGAACG | ≤ 0.5 |
| GUUCCGUUGAAGUACUGGUAACGAGUCUCCCUCAUAAGGAGAAGAGUGCGGGUUCGAGUCCCGUACCGAACG | ≤ 0.5 |
| GUUCCGUUGGCAUAAUGGUAACGAGUCUCCCUCCUAAGGAGAAGACUGCGGGUUCGAGUCCCGCACGGAACG | 0.682 |
| GUUCCGUUGGCGUAAUGGUAACGCGUGUCCCUCCUAAGAAGAAGACUGCGGGUUCGAGUCCCGUAGGGAACG | 0.655 |
| GUUCCCUUGGCGUAAUGGUGACGCGUCUCCCUCCUAAGGAGAAGACUGCGGGUUCGAGUCACGUACGGAACG | ≤ 0.5 |
| GUUCCGUCGGCGUAAUGGUAACGCGUCUCCCUCCUAAGGAGAAGAUUGGGGGUUCGAGUCCCGUACGGAACG | 0.701 |
| GUUCCGUUGGCGUGAUGGUAACGCGUCUCCAUCCUAAGGAGAACACUGCGGGUUCGAGUGCCGUACGGAACG | ≤ 0.5 |
| GUUCGGUUGGCGUAAUGGUAACGCGUUUCCCUCCUAAGGAGAAGACUGCGAGUUCGAGUCCCGUACGGAACG | ≤ 0.5 |
| GUUCCGUUGACGUAAUGGUAACGCGUCUCCCUCCUAAGGAGAAGACUGCGGGUUCGGGUCCGGUAUGGAACG | ≤ 0.5 |
